A short description of test [1]: Antioxidant activity assessed as ABTS free radical scavenging activity at 10 uM. Format: functional.
Test [2] concerns the target Amyloid-beta precursor protein (Homo sapiens) (UniProt P05067). Nature of the test: Inhibition of human amyloid-beta (1 to 42 residues) oligomer at 1:1 protein to compound ratio after 2 hrs by ELISA. The note with it: concentration not given here. In general terms: ELISA stands for enzyme-linked immunosorbent assay.
Test [3] addresses T1, Cholinesterase (Homo sapiens, UniProt P06276). Kind of test: Inhibition of BuChE (unknown origin) by spectrophotometric analysis based Ellman's assay. Background: Ellman's reagent forms a yellow product with free thiols.
A short description of test [4]: Antioxidant activity assessed as inhibition of peroxyl radical-induced oxidation at 10 uM by ORAC assay. Format: functional. Also on record: scale not given: the % may be the effect or the level left.
For test [5], the target named is Amyloid-beta precursor protein (Homo sapiens) (UniProt P05067). Kind of test: Inhibition of human amyloid-beta (1 to 42 residues) fibril at 1:1 protein to compound ratio after 2 hrs by ELISA. The following applies: concentration not given here.
Sequence of Amyloid-beta precursor protein (Homo sapiens) (P05067 whole entry, the tested form may be a part): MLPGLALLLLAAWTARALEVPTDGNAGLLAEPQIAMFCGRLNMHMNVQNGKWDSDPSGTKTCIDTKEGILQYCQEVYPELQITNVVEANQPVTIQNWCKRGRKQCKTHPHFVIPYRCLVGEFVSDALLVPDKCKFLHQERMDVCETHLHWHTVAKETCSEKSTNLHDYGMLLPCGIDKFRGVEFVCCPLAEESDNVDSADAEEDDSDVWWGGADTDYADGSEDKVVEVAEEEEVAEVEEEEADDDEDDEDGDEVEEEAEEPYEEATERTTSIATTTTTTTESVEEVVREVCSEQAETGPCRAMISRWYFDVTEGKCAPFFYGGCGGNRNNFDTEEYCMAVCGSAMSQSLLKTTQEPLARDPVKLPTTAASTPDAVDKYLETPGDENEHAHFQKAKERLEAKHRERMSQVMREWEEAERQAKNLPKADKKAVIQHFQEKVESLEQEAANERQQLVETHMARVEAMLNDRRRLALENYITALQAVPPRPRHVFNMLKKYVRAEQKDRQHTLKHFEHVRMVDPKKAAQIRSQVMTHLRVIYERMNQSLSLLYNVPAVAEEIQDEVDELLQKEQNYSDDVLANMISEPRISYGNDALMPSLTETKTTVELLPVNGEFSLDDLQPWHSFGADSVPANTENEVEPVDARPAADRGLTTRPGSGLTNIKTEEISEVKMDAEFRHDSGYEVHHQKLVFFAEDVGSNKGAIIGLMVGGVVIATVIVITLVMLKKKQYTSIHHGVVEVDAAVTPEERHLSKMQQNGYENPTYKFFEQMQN
Test [6] is described as follows: Antioxidant activity assessed as DPPH radical scavenging activity at 10 uM. It is filed as functional. For orientation: DPPH is a stable violet radical that fades when it is reduced.
Test [7] has as its target T1, Cholinesterase. Nature of the test: Inhibition of BuChE (unknown origin) at 10 uM by spectrophotometric analysis based Ellman's assay. The method, boiled down: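 Ellman colorimetric assay of BuChE activity, with each compound tested at a single 10 μM concentration. […] Activity is reported as percent inhibition.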

A word on the inhibition: it is the change of the read-out against control, counted positive when it falls. The term pIC50 denotes the negative decadic logarithm of the IC50, by convention in mol/L.

Structures are written as SMILES. pIC50: −log10 of the molar value.

T1 sequence (P06276 whole entry): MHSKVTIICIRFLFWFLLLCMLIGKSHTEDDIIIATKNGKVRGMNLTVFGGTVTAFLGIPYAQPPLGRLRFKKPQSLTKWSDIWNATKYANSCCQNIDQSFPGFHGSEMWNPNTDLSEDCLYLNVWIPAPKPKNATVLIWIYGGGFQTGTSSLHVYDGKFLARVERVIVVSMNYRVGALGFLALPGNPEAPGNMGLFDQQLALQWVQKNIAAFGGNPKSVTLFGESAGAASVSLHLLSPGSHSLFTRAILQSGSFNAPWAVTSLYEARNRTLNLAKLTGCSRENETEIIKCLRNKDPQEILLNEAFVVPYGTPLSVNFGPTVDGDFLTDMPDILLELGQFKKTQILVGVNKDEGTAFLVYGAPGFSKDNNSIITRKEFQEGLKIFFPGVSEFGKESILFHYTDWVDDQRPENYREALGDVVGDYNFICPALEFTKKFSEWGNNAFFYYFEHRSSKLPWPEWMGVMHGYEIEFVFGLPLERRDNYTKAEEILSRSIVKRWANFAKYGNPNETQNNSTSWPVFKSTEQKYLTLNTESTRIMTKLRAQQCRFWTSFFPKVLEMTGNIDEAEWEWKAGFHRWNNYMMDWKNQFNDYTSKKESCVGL

With `Cc1ccc2[nH]c3c(-c4ccccc4)nccc3c2c1`, the Activity in test [1] was 10%; in test [4] it was 10%; in test [6], 2%. Also, the inhibition is 6% in test [2], -7% in test [5] and 54% in test [7]. Moreover, the pIC50 in test [3] is 5.51.

As for `c1ccc2c(c1)[nH]c1c(C3CCCCC3)nccc12`, the inhibition in test [2] came to 30%.

Consider `Fc1ccc(-c2nccc3c2[nH]c2ccccc23)cc1`, for which the Activity was 22% in test [1], 54% in test [4] and -3% in test [6]. Also, the inhibition amounted to 22% in test [2], 37% in test [5] and 79% in test [7]. The same compound gave a negative-log IC50 (pIC50) in test [3] of 5.37.

Turning to `c1ccc2c(-c3nccc4c3[nH]c3ccccc34)cccc2c1`, the Activity in test [1] is 14%; in test [4] it was 0%; in test [6], -6%. The inhibition in test [2] is 58%; in test [5], 39%; in test [7], 95%. This compound also showed a negative-log IC50 (pIC50) in test [3] of 6.66.

In the case of `COc1ccc2[nH]c3c(-c4ccc(F)cc4)nccc3c2c1`, the Activity is 15% in test [1], 41% in test [4] and -13% in test [6]. This compound also gave a negative-log IC50 (pIC50) in test [3] below 5.00. Further, the inhibition was found to be 12% in test [5] and 34% in test [7].

On to `COc1ccc2[nH]c3c(-c4ccc(C)cc4)nccc3c2c1`, for which the Activity was 13% in test [1], 28% in test [4] and -12% in test [6]. Moreover, the inhibition was 63% in test [2], 10% in test [5] and 32% in test [7]. In test [3], this compound gave a pIC50 below 5.00.

As for `O=C(c1ccc(C(F)(F)F)cc1)c1nccc2c1[nH]c1ccccc12`, the Activity in test [1] is 7%; in test [4] it was -10%; in test [6], -1%. The same compound gave a negative-log IC50 (pIC50) in test [3] of 5.89. Further, the inhibition in test [5] was determined as 11%; in test [7], 69%.

Take `O=C1O[C@H]([C@@H](O)CO)C(O)=C1O`: the values for the Activity in test [1], in test [4] and in test [6] were 28%, 15% and 15%, respectively.

Turning to `O=C(c1ccccc1)c1nccc2c1[nH]c1ccccc12`, the Activity in test [1] was 6%; in test [4] it was 6%; in test [6], -3%. The compound further had a pIC50 in test [3] below 5.00. Also, the inhibition in test [5] was found to be 20%; in test [7] it was 11%.

With `Cc1ccc2[nH]c3c(-c4ccc(C(F)(F)F)cc4)nccc3c2c1`, the values for the inhibition in test [2] and in test [5] were 82% and 34%, respectively.

For the compound `COc1ccc2[nH]c3c(C(=O)c4ccc(C(F)(F)F)cc4)nccc3c2c1`, the Activity in test [1] amounted to 3%; in test [4], 5%; in test [6] it was 2%. Moreover, the inhibition is 84% in test [2], -5% in test [5] and 46% in test [7]. In test [3], this compound gave a pIC50 of 5.85.

Turning to `Cc1c(C)c2c(c(C)c1O)CCC(C)(C(=O)O)O2` (stereo not given), the Activity in test [1] is 26%; in test [4], 90%; in test [6] it was 23%.

As for `COc1ccc2[nH]c3c(C(=O)c4ccc(F)cc4)nccc3c2c1`, the Activity in test [1] was 5%; in test [4], 5%; in test [6], -4%. In addition, the values for the inhibition in test [2], in test [5] and in test [7] were 82%, 6% and 1%, respectively. For the same compound, the pIC50 in test [3] is below 5.00.

`COc1ccc2[nH]c3c(-c4ccccc4)nccc3c2c1`: the Activity in test [1] was 16%; in test [4], 35%; in test [6], -6%. Further, the inhibition was determined as 58% in test [2], 19% in test [5] and 64% in test [7]. Besides, the pIC50 in test [3] is 5.35.

`Cc1ccccc1-c1nccc2c1[nH]c1ccccc12`: the Activity came to 15% in test [1], 58% in test [4] and 0% in test [6]. The values for the inhibition in test [2], in test [5] and in test [7] were 45%, 17% and 7%, respectively. In test [3], this compound gave a pIC50 below 5.00.

Consider `c1ccc(-c2nccc3c2[nH]c2ccccc23)cc1`, for which the values for the Activity in test [1], in test [4] and in test [6] were 12%, 10% and -7%, respectively. In addition, the inhibition in test [2] was 79%; in test [5] it was -4%; in test [7], 46%. The compound further gave a pIC50 in test [3] below 5.00.

(Values after ChEMBL document CHEMBL3870350, “Synthesis and application of β-carbolines as novel multi-functional anti-Alzheimer's disease agents” (Bioorg Med Chem Lett, 2017).)
